Data as given in ChEMBL document CHEMBL1123417, “New structure-activity relationships of the quinolone antibacterials using the target enzyme. The development and application of a DNA gyrase assay” (J Med Chem, 1986).
In brackets after ≈: the same amount, converted by molar mass.

Tests used:
DNA gyrase = DNA gyrase (Escherichia coli, UniProt P0AES4+P0AES6); assay: Inhibitory concentration in supercoiling inhibition Escherichia coli DNA gyrase assay; type: protein-complex assay; settings: read-out: I50 (converted)
How it was run: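 Gyrase A and B subunits purified from E. coli H560, each titrated to fully supercoil relaxed Col E1 plasmid (~0.3 μg/mL). Drug in 0.1 N KOH, 40 min at 30 °C, then ATP for 10 min. SDS/proteinase K quench, 1% agarose gel, ethidium stain. Serial dilutions start at 200 μg/mL. I50 is the mean of the initial-inhibition and 100%-inhibition concentrations.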

Klebsiella pneumoniae = assay: Antibacterial activity against Klebsiella pneumonia (MGH-2)
Streptococcus pneumoniae = assay: Antibacterial activity against Streptococcus pneumoniae (SV-1)
Escherichia coli [1] = assay: Antibacterial activity against Escherichia coli (vogel)
[2] = target: DNA gyrase (Escherichia coli) (UniProt P0AES6+P0AES4)
Escherichia coli [3] = assay: Antibacterial activity against Escherichia coli (H560)
Pseudomonas aeruginosa = assay: Antibacterial activity against Pseudomonas aeruginosa (UI-18)
Staphylococcus aureus = assay: Antibacterial activity against Staphylococcus aureus (H228)

SMILES | IC50 (DNA gyrase) | MIC (Klebsiella pneumoniae) | MIC (Streptococcus pneumoniae) | MIC (Escherichia coli [1]) | gyrase cleavage conc [2] | MIC (Escherichia coli [3]) | MIC (Pseudomonas aeruginosa) | MIC (Staphylococcus aureus)
CCn1cc(C(=O)O)c(=O)c2cc(F)c(N3CCSC3)nc21 | 201 µM | 0.4 µg/mL (≈ 1.24 µM) | 1.6 µg/mL (≈ 4.95 µM) | 0.1 µg/mL (≈ 0.309 µM) | 5 µg/mL | 0.4 µg/mL (≈ 1.24 µM) | 1.6 µg/mL (≈ 4.95 µM) | 0.05 µg/mL (≈ 0.155 µM)
CN1CCN(c2c(F)cc3c(=O)c(C(=O)O)cn(CCF)c3c2F)CC1 [FLEROXACIN] | 10.3 µM |  |  |  | 2.5 µg/mL |  |  | 
CCn1cc(C(=O)O)c(=O)c2cc(F)c(-n3cccc3)cc21 [IRLOXACIN] | 93.2 µM | 1.6 µg/mL (≈ 5.33 µM) | 12.5 µg/mL (≈ 41.6 µM) | 1.6 µg/mL (≈ 5.33 µM) | 2.5 µg/mL | 1.6 µg/mL (≈ 5.33 µM) | 12.5 µg/mL (≈ 41.6 µM) | 0.4 µg/mL (≈ 1.33 µM)
CCn1nc(C(=O)O)c(=O)c2cc3c(cc21)OCO3 [CINOXACIN] | > 381 µM |  |  |  | 43 µg/mL |  |  | 
CNn1cc(C(=O)O)c(=O)c2cc(F)c(N3CCN(C)CC3)cc21 [AMIFLOXACIN] | 18.8 µM | 0.2 µg/mL (≈ 0.598 µM) | 12.5 µg/mL (≈ 37.4 µM) | 0.1 µg/mL (≈ 0.299 µM) |  |  | 0.8 µg/mL (≈ 2.39 µM) | 1.6 µg/mL (≈ 4.79 µM)
CCn1cc(C(=O)O)c(=O)c2cc(F)c(N3CCNCC3)c(F)c21 | 18.7 µM | 0.1 µg/mL (≈ 0.296 µM) | 3.1 µg/mL (≈ 9.19 µM) | 0.2 µg/mL (≈ 0.593 µM) | 1 µg/mL | 0.1 µg/mL (≈ 0.296 µM) | 1.6 µg/mL (≈ 4.74 µM) | 3.1 µg/mL (≈ 9.19 µM)
CCn1cc(C(=O)O)c(=O)c2ccc(-c3ccncc3)cc21 [ROSOXACIN] | > 34 µM | 0.4 µg/mL (≈ 1.36 µM) | 12.5 µg/mL (≈ 42.5 µM) | 0.2 µg/mL (≈ 0.68 µM) | 2.5 µg/mL | 0.2 µg/mL (≈ 0.68 µM) | 6.3 µg/mL (≈ 21.4 µM) | 0.4 µg/mL (≈ 1.36 µM)
CCn1cc(C(=O)O)c(=O)c2cc([N+](=O)[O-])c(C)nc21 |  | 50 µg/mL (≈ 180 µM) | > 100 µg/mL | 25 µg/mL (≈ 90.2 µM) | 50 µg/mL | 50 µg/mL (≈ 180 µM) | > 100 µg/mL | 25 µg/mL (≈ 90.2 µM)
COn1cc(C(=O)O)c(=O)c2cc3c(cc21)OCO3 [MILOXACIN] | 190 µM | 0.2 µg/mL (≈ 0.76 µM) | 100 µg/mL (≈ 380 µM) | 0.4 µg/mL (≈ 1.52 µM) | 10 µg/mL | 0.4 µg/mL (≈ 1.52 µM) | 12.5 µg/mL (≈ 47.5 µM) | 6.3 µg/mL (≈ 23.9 µM)
CCn1cc(C(=O)O)c(=O)c2c(N)nc(N3CCN(C)CC3)nc21 |  | 6.3 µg/mL (≈ 19 µM) | 100 µg/mL (≈ 301 µM) | 1.6 µg/mL (≈ 4.81 µM) | 100 µg/mL | 3.1 µg/mL (≈ 9.33 µM) | 100 µg/mL (≈ 301 µM) | 100 µg/mL (≈ 301 µM)
CCn1cc(C(=O)O)c(=O)c2cc(F)c(N3CCCC3)nc21 | 16.4 µM | 3.1 µg/mL (≈ 10.2 µM) | 3.1 µg/mL (≈ 10.2 µM) | 3.1 µg/mL (≈ 10.2 µM) | 2.5 µg/mL | 0.4 µg/mL (≈ 1.31 µM) | 6.3 µg/mL (≈ 20.6 µM) | 0.2 µg/mL (≈ 0.655 µM)
CCn1cc(C(=O)O)c(=O)c2cc(F)ccc21 |  | 1.6 µg/mL (≈ 6.8 µM) | > 100 µg/mL | 0.8 µg/mL (≈ 3.4 µM) | 50 µg/mL | 25 µg/mL (≈ 106 µM) | > 100 µg/mL | > 100 µg/mL
CCn1cc(C(=O)O)c(=O)c2cc(F)c(N3CCN(C(C)=N)CC3)nc21 |  | 6.3 µg/mL (≈ 17.4 µM) | 50 µg/mL (≈ 138 µM) | 3.1 µg/mL (≈ 8.58 µM) | 6.3 µg/mL | 0.8 µg/mL (≈ 2.21 µM) | 25 µg/mL (≈ 69.2 µM) | 50 µg/mL (≈ 138 µM)
CCn1cc(C(=O)O)c(=O)c2ccc(N3CCNCC3)cc21 |  | 6.3 µg/mL (≈ 20.9 µM) | 50 µg/mL (≈ 166 µM) | 6.3 µg/mL (≈ 20.9 µM) | 18 µg/mL | 6.3 µg/mL (≈ 20.9 µM) | 25 µg/mL (≈ 83 µM) | > 50 µg/mL
CCn1cc(C(=O)O)c(=O)c2cc(F)c(F)c(F)c21 |  | 6.3 µg/mL (≈ 23.2 µM) | > 100 µg/mL | 1.6 µg/mL (≈ 5.9 µM) | 38 µg/mL | 6.3 µg/mL (≈ 23.2 µM) | > 100 µg/mL | 50 µg/mL (≈ 184 µM)
CCOC(=O)N1CCN(c2nc3c(cc2F)c(=O)c(C(=O)O)cn3CC)CC1 |  | 50 µg/mL (≈ 127 µM) | 100 µg/mL (≈ 255 µM) | 25 µg/mL (≈ 63.7 µM) | 18 µg/mL | 50 µg/mL (≈ 127 µM) | 200 µg/mL (≈ 510 µM) | 3.1 µg/mL (≈ 7.9 µM)
CCn1cc(C(=O)O)c(=O)c2cc(F)c(N3CCNCC3)nc21 [ENOXACIN] | 87.4 µM |  |  |  | 5 µg/mL |  |  | 
CCn1cc(C(=O)O)c(=O)c2cnc(N3CCCC3)nc21 [PIROMIDIC ACID] | > 347 µM |  |  |  | 38 µg/mL |  |  | 
CCn1cc(C(=O)O)c(=O)c2cc(F)c(NC)cc21 |  | 6.3 µg/mL (≈ 23.8 µM) | 100 µg/mL (≈ 378 µM) | 3.1 µg/mL (≈ 11.7 µM) | 18 µg/mL | 3.1 µg/mL (≈ 11.7 µM) | > 100 µg/mL | 12.5 µg/mL (≈ 47.3 µM)
CCn1cc(C(=O)O)c(=O)c2cc(F)c(N3CCC(N4CCCC4)CC3)cc21 |  | 1.6 µg/mL (≈ 4.13 µM) | 12.5 µg/mL (≈ 32.3 µM) | 0.4 µg/mL (≈ 1.03 µM) | 7.5 µg/mL | 0.1 µg/mL (≈ 0.258 µM) | 3.1 µg/mL (≈ 8 µM) | 3.1 µg/mL (≈ 8 µM)
CCn1cc(C(=O)O)c(=O)c2cc(F)c(/C=N/N3CCN(C)CC3)nc21 |  | 25 µg/mL (≈ 69.2 µM) | 100 µg/mL (≈ 277 µM) | 25 µg/mL (≈ 69.2 µM) | 100 µg/mL | 50 µg/mL (≈ 138 µM) | > 100 µg/mL | 25 µg/mL (≈ 69.2 µM)
CCn1cc(C(=O)O)c(=O)c2cc(F)c(C)nc21 |  | 6.3 µg/mL (≈ 25.2 µM) | > 100 µg/mL | 3.1 µg/mL (≈ 12.4 µM) | 25 µg/mL | 3.1 µg/mL (≈ 12.4 µM) | 50 µg/mL (≈ 200 µM) | 25 µg/mL (≈ 99.9 µM)
CCn1cc(C(=O)O)c(=O)c2cc(F)c(N3CCC(C(F)(F)F)CC3)cc21 |  | > 100 µg/mL | 6.3 µg/mL (≈ 16.3 µM) | 6.3 µg/mL (≈ 16.3 µM) | 5 µg/mL | 6.3 µg/mL (≈ 16.3 µM) | > 100 µg/mL | 0.1 µg/mL (≈ 0.259 µM)
CCn1cc(C(=O)O)c(=O)c2cnc(N3CCNCC3)nc21 [PIPEMIDIC ACID] | > 330 µM |  |  |  | 50 µg/mL |  |  | 
CCn1cc(C(=O)O)c(=O)c2cc(F)c(N3CCCC3)cc21 | 85.4 µM | > 100 µg/mL | 12.5 µg/mL (≈ 41.1 µM) | 1.6 µg/mL (≈ 5.26 µM) | 5 µg/mL | 1.6 µg/mL (≈ 5.26 µM) | > 100 µg/mL | 0.8 µg/mL (≈ 2.63 µM)
CCn1cc(C(=O)O)c(=O)c2cc3c(cc21)OCO3 [OXOLINIC ACID] | 95.7 µM |  |  |  | 10 µg/mL |  |  | 
